Experimental data as given in ChEMBL document CHEMBL1140162, “3-amino-7-phthalazinylbenzoisoxazoles as a novel class of potent, selective, and orally available inhibitors of p38alpha mitogen-activated protein kinase” (J Med Chem, 2008).

Tests used:
[1] = biological target: T1, Mitogen-activated protein kinase 14 (Homo sapiens, UniProt Q16539); test: Inhibition of human recombinant GST-tagged p38alphaMAPK-induced ATF2 phosphorylation
[2] = system: THP-1; test: Inhibition of LPS-induced TNFalpha production in human THP1 cells after 3 hrs; assay type: functional, cell-based; conditions: THP-1, 3 h
[3] = system: Blood; test: Inhibition of TNF-induced IL8 production in human whole blood; assay type: functional, tissue-based
[4] = biological target: Cytochrome P450 3A4 (Homo sapiens, UniProt P08684); test: Inhibition of CYP3A4 in human liver microsomes; assay type: ADME, Microsome
Sequence of Cytochrome P450 3A4 (P08684 whole entry): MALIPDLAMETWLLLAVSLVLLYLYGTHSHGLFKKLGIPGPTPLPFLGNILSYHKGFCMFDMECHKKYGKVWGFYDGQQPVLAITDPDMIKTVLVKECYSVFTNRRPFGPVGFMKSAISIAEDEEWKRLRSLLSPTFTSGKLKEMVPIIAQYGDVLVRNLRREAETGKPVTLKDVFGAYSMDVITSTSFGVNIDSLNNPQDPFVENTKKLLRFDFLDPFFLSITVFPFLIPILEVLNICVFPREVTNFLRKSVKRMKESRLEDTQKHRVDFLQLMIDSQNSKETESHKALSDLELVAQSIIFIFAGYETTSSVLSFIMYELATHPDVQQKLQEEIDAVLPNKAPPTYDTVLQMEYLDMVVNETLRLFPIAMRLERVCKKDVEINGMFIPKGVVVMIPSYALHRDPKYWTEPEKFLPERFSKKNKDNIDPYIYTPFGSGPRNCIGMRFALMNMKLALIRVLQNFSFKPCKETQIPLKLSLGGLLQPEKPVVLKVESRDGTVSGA

[5] = biological target: Cytochrome P450 2D6 (Homo sapiens, UniProt P10635); test: Inhibition of CYP2D6; assay type: ADME
Sequence of Cytochrome P450 2D6 (P10635 whole entry): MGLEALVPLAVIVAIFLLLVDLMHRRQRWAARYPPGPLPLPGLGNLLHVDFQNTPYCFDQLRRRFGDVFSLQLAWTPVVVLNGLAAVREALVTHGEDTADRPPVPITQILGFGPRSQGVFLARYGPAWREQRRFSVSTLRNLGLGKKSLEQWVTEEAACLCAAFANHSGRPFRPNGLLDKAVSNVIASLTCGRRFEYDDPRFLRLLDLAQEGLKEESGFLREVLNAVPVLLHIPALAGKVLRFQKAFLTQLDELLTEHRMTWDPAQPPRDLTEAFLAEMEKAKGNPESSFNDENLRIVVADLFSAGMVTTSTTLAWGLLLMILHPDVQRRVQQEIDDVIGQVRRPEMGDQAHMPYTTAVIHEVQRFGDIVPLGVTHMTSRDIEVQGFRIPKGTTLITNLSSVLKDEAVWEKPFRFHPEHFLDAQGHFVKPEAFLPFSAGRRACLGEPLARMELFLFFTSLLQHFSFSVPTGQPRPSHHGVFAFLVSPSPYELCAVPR

[6] = biological target: T2, Mast/stem cell growth factor receptor Kit (Homo sapiens, UniProt P10721); test: Inhibition of c-KIT
T2 sequence (P10721 whole entry): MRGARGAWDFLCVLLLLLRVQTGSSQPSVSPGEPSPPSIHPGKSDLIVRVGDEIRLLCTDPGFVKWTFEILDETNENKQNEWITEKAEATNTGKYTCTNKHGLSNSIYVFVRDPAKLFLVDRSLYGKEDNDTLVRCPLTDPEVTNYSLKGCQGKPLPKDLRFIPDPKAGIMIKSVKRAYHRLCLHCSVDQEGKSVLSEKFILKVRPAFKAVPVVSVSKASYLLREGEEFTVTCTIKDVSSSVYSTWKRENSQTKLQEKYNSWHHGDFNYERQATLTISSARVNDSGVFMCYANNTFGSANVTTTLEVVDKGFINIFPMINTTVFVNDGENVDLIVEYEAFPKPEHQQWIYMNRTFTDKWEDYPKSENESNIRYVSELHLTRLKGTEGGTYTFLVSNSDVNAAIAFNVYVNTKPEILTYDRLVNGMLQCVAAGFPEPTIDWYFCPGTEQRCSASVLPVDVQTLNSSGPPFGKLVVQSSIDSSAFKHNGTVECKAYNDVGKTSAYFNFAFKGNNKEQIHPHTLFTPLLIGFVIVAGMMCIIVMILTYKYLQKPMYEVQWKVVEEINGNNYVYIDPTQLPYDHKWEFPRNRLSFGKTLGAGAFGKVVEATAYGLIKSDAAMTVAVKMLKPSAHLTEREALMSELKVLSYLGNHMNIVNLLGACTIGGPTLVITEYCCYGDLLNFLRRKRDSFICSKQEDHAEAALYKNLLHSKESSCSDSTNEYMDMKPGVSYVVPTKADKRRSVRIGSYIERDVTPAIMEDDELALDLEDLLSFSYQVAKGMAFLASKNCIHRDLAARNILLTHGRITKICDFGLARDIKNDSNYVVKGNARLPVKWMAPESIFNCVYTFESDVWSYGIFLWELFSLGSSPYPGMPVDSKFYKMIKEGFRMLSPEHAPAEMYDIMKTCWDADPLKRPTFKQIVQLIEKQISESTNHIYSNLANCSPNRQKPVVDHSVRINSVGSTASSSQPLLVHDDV

[7] = biological target: T3, Nuclear receptor subfamily 1 group I member 2 (Homo sapiens, UniProt O75469); test: Activation of human PXR
T3 sequence (O75469 whole entry): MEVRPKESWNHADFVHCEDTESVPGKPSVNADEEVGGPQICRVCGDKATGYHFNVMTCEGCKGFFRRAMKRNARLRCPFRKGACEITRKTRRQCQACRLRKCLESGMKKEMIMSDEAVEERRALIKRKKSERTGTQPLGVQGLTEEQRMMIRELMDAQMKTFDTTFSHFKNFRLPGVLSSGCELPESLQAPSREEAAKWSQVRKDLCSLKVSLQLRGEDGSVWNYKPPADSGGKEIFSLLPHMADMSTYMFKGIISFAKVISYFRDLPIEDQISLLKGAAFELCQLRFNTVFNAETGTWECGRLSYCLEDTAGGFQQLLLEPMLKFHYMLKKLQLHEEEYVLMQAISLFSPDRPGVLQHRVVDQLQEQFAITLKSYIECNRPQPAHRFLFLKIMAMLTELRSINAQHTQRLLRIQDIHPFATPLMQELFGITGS

[8] = biological target: Voltage-gated inwardly rectifying potassium channel KCNH2 (Homo sapiens, UniProt Q12809); test: Inhibition of human ERG by manual electrophysiology
Sequence of Voltage-gated inwardly rectifying potassium channel KCNH2 (Q12809 whole entry): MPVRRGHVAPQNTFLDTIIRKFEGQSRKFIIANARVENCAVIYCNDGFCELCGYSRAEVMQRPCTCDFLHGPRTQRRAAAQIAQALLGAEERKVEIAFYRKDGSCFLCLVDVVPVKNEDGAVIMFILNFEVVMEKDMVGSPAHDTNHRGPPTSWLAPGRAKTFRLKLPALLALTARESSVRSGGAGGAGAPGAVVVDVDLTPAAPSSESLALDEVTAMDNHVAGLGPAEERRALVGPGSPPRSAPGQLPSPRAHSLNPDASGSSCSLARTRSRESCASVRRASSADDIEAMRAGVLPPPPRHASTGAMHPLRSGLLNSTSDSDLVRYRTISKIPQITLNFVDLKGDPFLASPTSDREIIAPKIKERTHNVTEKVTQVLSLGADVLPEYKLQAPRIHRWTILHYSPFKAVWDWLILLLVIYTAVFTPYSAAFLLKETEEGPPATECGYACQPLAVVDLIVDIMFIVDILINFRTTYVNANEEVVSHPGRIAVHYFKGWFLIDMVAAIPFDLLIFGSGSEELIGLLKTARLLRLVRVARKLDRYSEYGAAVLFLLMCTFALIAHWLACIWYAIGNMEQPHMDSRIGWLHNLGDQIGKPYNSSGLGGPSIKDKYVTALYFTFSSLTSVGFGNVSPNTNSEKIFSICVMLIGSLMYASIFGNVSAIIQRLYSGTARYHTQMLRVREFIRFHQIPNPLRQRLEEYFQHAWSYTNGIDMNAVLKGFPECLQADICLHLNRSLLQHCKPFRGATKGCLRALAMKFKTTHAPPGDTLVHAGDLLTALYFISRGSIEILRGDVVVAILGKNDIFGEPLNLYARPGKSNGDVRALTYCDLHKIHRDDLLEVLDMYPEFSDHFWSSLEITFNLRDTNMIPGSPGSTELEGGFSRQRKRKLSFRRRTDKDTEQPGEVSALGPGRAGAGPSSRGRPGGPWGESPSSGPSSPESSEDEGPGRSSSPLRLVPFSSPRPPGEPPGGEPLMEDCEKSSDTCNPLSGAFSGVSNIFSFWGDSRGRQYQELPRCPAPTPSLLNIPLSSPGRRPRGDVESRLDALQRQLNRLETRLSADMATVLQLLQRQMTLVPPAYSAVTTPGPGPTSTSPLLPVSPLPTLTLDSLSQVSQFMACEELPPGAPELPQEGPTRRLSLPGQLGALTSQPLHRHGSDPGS

[9] = system: Rattus norvegicus; test: Antiinflammatory effect in po dosed collagen-induced arthritis Lewis rat model assessed as inhibition of paw swelling administered once a day for 7 days; assay type: functional
In short: (§1)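 Lewis rats immunized intradermally with porcine type II collagen in incomplete Freund's adjuvant; dosing oral, once daily for 7 days from disease onset (days 10-12), vehicle 1% Tween-80 in Oraplus pH 2.2, doses 0.03-3.0 mg/kg. Paw diameter measured daily days 0-7; area under swelling curve used for percent inhibition versus vehicle; n = 8 rats/group. Exposure values interpolated.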

[10] = system: Rattus norvegicus; test: AUC (0 to 24 hrs) in po dosed collagen-induced arthritis Lewis rat model; assay type: ADME, organism-based; parameters: time < 24 hr, route oral; conditions: in vivo; in short: as §1
[11] = system: Rattus norvegicus; test: Cmax in po dosed collagen-induced arthritis Lewis rat model; assay type: ADME, organism-based; parameters: route oral; conditions: in vivo; in short: as §1
[12] = Concentration of drug level in po dosed collagen-induced arthritis Lewis rat model after 24hrs; assay type: ADME, organism-based; conditions: in vivo, read-out: Drug uptake; in short: as §1
[13] = Volume of distribution in Sprague-Dawley rat at 2 mg/kg, iv; assay type: ADME, organism-based; parameters: dose 2 mg/kg, route intravenous; conditions: in vivo
In short: (§2)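 Sprague-Dawley rats given 2 mg/kg intravenously; clearance, volume of distribution and elimination half-life derived from plasma profile.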

[14] = Elimination half life in Sprague-Dawley rat at 2 mg/kg, iv; assay type: ADME, organism-based; parameters: dose 2 mg/kg, route intravenous; conditions: in vivo; in short: as §2
[15] = Tmax in Sprague-Dawley rat at 10 mg/kg, po; assay type: ADME, organism-based; parameters: dose 10 mg/kg, route oral; conditions: in vivo
In short: (§3)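 Sprague-Dawley rats dosed orally at 10 mg/kg as a solution in 1% Tween-80 in OralPlus (pH 2.2); bioavailability derived against 2 mg/kg iv dosing.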

[16] = system: Rattus norvegicus; test: Cmax in Sprague-Dawley rat at 10 mg/kg, po; assay type: ADME, organism-based; parameters: dose 10 mg/kg, route oral; conditions: in vivo; in short: as §3
[17] = system: Rattus norvegicus; test: Oral bioavailability in Sprague-Dawley rat at 10 mg/kg; assay type: ADME, organism-based; conditions: in vivo; in short: as §3
[18] = Protein binding in Sprague-Dawley rat plasma; assay type: ADME, cell-free; conditions: read-out: PPB (converted)
In short: (§4)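 Plasma protein binding in rat or human plasma measured by ultrafiltration.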

[19] = Protein binding in human plasma; assay type: ADME, cell-free; conditions: read-out: PPB (converted); in short: as §4
[20] = system: Liver microsomes; test: Metabolic stability in Sprague-Dawley rat liver microsomes assessed per mg of protein by LCMS in presence of NADPH; assay type: ADME, Microsome
In short: (§5)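 Test article 1 µM incubated with rat or human liver microsomes (0.1 mg/mL) in 66.67 mM potassium phosphate pH 7.4; NADPH 1 mM started reaction, blank without NADPH; stopped at 10 min with acetonitrile/0.05% formic acid; remaining parent quantified by LCMS; triplicates.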

[21] = system: Liver microsomes; test: Metabolic stability in human liver microsomes assessed per mg of protein by LCMS in presence of NADPH; assay type: ADME, Microsome; in short: as §5
[22] = biological target: T4, Mitogen-activated protein kinase 11 (Homo sapiens, UniProt Q15759); test: Inhibition of human recombinant GST-tagged p38beta-induced ATF2 phosphorylation
T4 sequence (Q15759 whole entry): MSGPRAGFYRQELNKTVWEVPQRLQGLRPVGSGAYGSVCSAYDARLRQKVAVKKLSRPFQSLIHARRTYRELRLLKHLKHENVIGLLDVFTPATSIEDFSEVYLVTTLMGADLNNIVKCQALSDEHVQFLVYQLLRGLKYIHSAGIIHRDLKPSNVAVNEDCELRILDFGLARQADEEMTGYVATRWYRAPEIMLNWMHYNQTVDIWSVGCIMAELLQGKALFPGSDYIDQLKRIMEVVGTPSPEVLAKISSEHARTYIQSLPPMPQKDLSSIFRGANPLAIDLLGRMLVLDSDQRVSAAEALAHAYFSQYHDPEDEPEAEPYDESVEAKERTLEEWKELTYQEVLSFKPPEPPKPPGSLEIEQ

[23] = biological target: T1, Mitogen-activated protein kinase 14; test: Inhibition of p38alpha at 1 uM relative to control
[24] = biological target: T4, Mitogen-activated protein kinase 11; test: Inhibition of p38beta at 1 uM relative to control
[25] = biological target: T5, Platelet-derived growth factor receptor beta (Homo sapiens, UniProt P09619); test: Inhibition of PDGFRbeta at 1 uM relative to control
T5 sequence (P09619 whole entry): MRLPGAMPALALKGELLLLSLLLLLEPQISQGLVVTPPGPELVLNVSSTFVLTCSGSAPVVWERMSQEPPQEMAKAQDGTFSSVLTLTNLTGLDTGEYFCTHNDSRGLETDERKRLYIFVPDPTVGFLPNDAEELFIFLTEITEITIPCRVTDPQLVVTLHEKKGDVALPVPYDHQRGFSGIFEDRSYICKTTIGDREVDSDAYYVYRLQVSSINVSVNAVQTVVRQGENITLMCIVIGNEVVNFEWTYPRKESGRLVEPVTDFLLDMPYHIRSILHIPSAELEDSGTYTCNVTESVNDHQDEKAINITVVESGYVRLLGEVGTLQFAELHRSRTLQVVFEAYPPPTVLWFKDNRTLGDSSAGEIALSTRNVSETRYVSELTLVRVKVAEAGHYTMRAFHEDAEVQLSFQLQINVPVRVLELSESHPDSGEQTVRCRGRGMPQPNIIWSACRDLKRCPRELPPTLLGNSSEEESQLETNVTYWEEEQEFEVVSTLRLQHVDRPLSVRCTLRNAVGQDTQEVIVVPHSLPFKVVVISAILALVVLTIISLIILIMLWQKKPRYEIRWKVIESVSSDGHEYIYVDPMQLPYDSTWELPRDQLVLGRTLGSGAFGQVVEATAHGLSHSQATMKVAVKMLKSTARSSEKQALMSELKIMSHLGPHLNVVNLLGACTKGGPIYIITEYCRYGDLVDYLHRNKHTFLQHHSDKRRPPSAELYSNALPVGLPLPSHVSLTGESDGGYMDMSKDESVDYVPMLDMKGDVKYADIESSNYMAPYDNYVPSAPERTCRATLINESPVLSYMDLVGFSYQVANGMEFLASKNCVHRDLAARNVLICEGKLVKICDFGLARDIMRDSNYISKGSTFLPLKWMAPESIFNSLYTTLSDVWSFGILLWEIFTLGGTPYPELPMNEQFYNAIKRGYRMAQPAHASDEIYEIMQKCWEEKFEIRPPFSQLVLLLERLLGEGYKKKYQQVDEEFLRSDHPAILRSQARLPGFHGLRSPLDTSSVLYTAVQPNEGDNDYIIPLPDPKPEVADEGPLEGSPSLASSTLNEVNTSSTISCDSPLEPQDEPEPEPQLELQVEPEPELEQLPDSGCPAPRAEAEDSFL

[26] = biological target: T2, Mast/stem cell growth factor receptor Kit; test: Inhibition of c-KIT at 1 uM relative to control
[27] = biological target: T5, Platelet-derived growth factor receptor beta; test: Inhibition of PDGFRbeta

T1 sequence (Q16539 whole entry): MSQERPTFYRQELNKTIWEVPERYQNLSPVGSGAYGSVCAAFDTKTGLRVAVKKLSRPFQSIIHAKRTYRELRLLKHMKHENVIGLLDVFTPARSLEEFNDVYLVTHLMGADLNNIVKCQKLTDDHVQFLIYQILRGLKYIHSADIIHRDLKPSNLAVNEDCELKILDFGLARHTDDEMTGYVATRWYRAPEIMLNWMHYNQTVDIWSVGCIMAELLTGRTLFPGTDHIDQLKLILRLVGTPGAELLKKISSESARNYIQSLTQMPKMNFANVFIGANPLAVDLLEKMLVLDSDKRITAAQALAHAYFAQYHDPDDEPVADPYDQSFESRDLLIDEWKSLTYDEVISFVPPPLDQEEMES

CC[C@H](C)Nc1nncc2cc(-c3c(C)ccc4c(NC)noc34)ccc12
Ki [1]: 0.2 nM | IC50 [2]: 1.3 nM | IC50 [3]: 2.1 nM | IC50 [4]: > 25 µM

CNc1noc2c(-c3ccc4c(N5CCOC[C@@H]5C)nncc4c3)c(Cl)ccc12
Ki [1]: 0.2 nM | IC50 [2]: 1.3 nM | IC50 [3]: 3.3 nM | IC50 [4]: 6 µM

CC(=O)N1CCN(c2nncc3cc(-c4c(C)ccc5c(NC6CC6)noc45)ccc23)[C@@H](C)C1
Ki [1]: 0.8 nM | IC50 [2]: 0.8 nM | IC50 [3]: 1.4 nM | IC50 [5]: > 25 µM

CNc1noc2c(-c3ccc4c(N5CCOC[C@H]5C)nncc4c3)c(C)ccc12
Ki [1]: 0.3 nM | IC50 [2]: 1 nM | IC50 [3]: 4.5 nM | IC50 [4]: > 25 µM

Cc1ccccc1-c1nncc2cc(-c3c(C)ccc4c(NC5CC5)noc34)ccc12
Ki [1]: 0.4 nM | IC50 [2]: 0.4 nM | IC50 [3]: 3.3 nM | IC50 [4]: 1.8 µM | IC50 [5]: > 25 µM

CC(=O)Nc1noc2c(-c3ccc4c(N5CCOC[C@@H]5C)nncc4c3)c(C)ccc12
Ki [1]: 0.6 nM | IC50 [2]: 0.7 nM | IC50 [3]: 2 nM | IC50 [4]: > 25 µM

Cc1ccc2c(N)n[nH]c2c1-c1ccc2c(N3CCOC[C@@H]3C)nncc2c1
Ki [1]: 16 nM | IC50 [2]: 120 nM | IC50 [3]: 153 nM

CCNc1noc2c(-c3ccc4c(N5CCOC[C@@H]5C)nncc4c3)c(C)ccc12
Ki [1]: 0.3 nM | IC50 [2]: 0.4 nM | IC50 [3]: 2 nM | IC50 [4]: 10 µM

CNc1noc2c(-c3ccc4c(OC(C)C)nncc4c3)c(C)ccc12
Ki [1]: 0.4 nM | IC50 [2]: 0.7 nM | IC50 [3]: 7 nM | IC50 [4]: > 25 µM

CNc1noc2c(-c3ccc4c(C(C)C)nncc4c3)c(C)ccc12
Ki [1]: 1.1 nM | IC50 [2]: 1.1 nM | IC50 [3]: 3.4 nM | IC50 [4]: > 25 µM

Cc1ccc2c(NC3CC3)noc2c1-c1ccc2c(N3CCOC[C@@H]3C)nncc2c1
Ki [1]: 0.7 nM | IC50 [2]: 0.6 nM | IC50 [3]: 1.3 nM | IC50 [4]: 5.6 µM | IC50 [5]: > 25 µM

CC(C)Nc1noc2c(-c3ccc4c(N5CCOC[C@@H]5C)nncc4c3)c(Cl)ccc12
Ki [1]: 0.4 nM | IC50 [2]: 3.6 nM | IC50 [3]: 15 nM | IC50 [4]: 4.5 µM

Cc1ccc2c(N)noc2c1-c1ccc2c(N3CCOC[C@@H]3C)nncc2c1
Ki [1]: 0.3 nM | IC50 [2]: 3.6 nM | IC50 [3]: 5.2 nM | IC50 [4]: 12 µM

CNc1noc2c(-c3ccc4c(N5CCOC[C@@H]5C)nncc4c3)c(C)ccc12
IC50 [6]: 1600 nM | Activity [7]: Not Active | IC50 [8]: 13 µM | Activity [9]: Dose-dependent effect | ED50 ([9]; 168 h): 0.05 mg/kg | AUC [10]: 22.4 nM·h | Cmax [11]: 7 nM | concentration at 24 h [12]: 0.3 nM | Ki [1]: 0.4 nM | IC50 [2]: 0.4 nM | IC50 [3]: 3.3 nM | IC50 [4]: > 25 µM | Vd [13]: 2.4 L/kg | half-life [14]: 168 min | Tmax [15]: 1.7 h | Cmax [16]: 1040 ng/mL | F [17]: 67% | fraction unbound [18]: 0.1 | fraction unbound [19]: 0.08 | Stability [20]: 120 µL/min | Stability [21]: 132 µL/min | Ki [22]: 1.8 nM | inhibition [23]: < 50% | inhibition [24]: < 50% | inhibition [25]: < 50% | inhibition [26]: < 50% | IC50 [27]: 830 nM

CNc1noc2c(-c3ccc4c(NC(C)C)nncc4c3)c(C)ccc12
Ki [1]: 0.5 nM | IC50 [2]: 0.7 nM | IC50 [3]: 2.2 nM | IC50 [4]: > 25 µM

Cc1ccc2c(NC3CC3)noc2c1-c1ccc2c(NC(C)C)nncc2c1
Ki [1]: 0.5 nM | IC50 [2]: 0.4 nM | IC50 [3]: 0.7 nM | IC50 [4]: 5.6 µM | IC50 [5]: > 25 µM

Cc1ccc2c(N)nsc2c1-c1ccc2c(N3CCOC[C@@H]3C)nncc2c1
Ki [1]: 2 nM | IC50 [2]: 29 nM | IC50 [3]: 50 nM | IC50 [4]: 4 µM
